Measured values published in publication PMC7586407 (Journal of Medicinal Chemistry, 2020).
Values belong to the molecule of their own block, whether it stands above or below them.

What was measured:
A549 cells [1] = test: Colony formation; type: cell-based; details: 10 days
Summary of the method: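 A549 cells seeded at 100 cells/well in RPMI with 10% FBS and 100 U/mL penicillin/streptomycin, then incubated overnight. Exposed to test compound for 10 days; final DMSO 0.2%, with 0.2% DMSO as vehicle control. Fixed with 4% paraformaldehyde (20 min), stained with 0.5% crystal violet (20 min), photographed and image-analysed. A colony is an aggregate of >50 cells.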

MIF [2] = biological target: T1, MIF (Homo sapiens, UniProt P14174); test: MIF tautomerase activity assay with 4-HPP as substrate; details: for LE (ligand efficiency): LE = 1.4(−log IC50)/N; for LLE (lipophilic ligand efficiency): LLE = pIC50 – C log P
T1 sequence (P14174 2-115 limits assumed): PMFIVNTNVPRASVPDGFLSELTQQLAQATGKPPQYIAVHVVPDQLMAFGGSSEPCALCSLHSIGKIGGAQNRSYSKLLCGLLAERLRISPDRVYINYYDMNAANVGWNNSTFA

[3] = Fluorescence quantum yield and fluorescence lifetime; type: physicochemical; details: relative to 4-MU, excitation 330 nm
MIF [4] = biological target: T1, MIF; test: FID assay with 7 as fluorescent indicator; type: binding; details: 7 50 nM, MIF 100 nM, PBS pH 7.4; calculated from EC50 by eq 1
MIF–sCD74 interaction = biological target: T2, MIF–sCD74 interaction (Homo sapiens, UniProt P14174); test: ELISA of MBP–sCD74 binding to coated MIF; details: at concentrations up to 50 μM
T2 sequence (P14174 2-115 limits assumed): T1 sequence (P14174 2-115 limits assumed)
Summary of the method: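 Recombinant C-terminal His-tagged human MIF (E. coli-expressed, Ni-purified) coated at 250 nM overnight at 4 °C, then blocked with 2% BSA and washed. His/MBP-purified MBP–sCD74 (500 nM) was premixed with test compound (1–100 μM, added in DMSO) for 10 min at RT, then applied to wells for 30 min at RT. Controls: DMSO vehicle and no-sCD74. Detection used rabbit anti-CD74 (1:1000) then goat anti-rabbit HRP (1:1000), each 30 min at RT.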

MIF [5] = biological target: T1, MIF; test: FID assay with 6d as fluorescent indicator; type: binding
A549 cells [6] = test: MTS cell viability assay; type: cell-based; details: concentrations below 20 μM, 24 h of treatment
[7] = tested on: MIF-induced ERK phosphorylation in A549 cells; test: MIF-induced ERK phosphorylation, Western blot; type: cell-based; details: 10 μM, 150 ng/mL MIF
[8] = biological target: bovine serum albumin (BSA) (Bos taurus, UniProt P02769); test: Fluorescence quenching control with BSA; type: binding; details: 800 nM BSA, 50 nM fluorophore
Chain of bovine serum albumin (BSA) (P02769 25-607): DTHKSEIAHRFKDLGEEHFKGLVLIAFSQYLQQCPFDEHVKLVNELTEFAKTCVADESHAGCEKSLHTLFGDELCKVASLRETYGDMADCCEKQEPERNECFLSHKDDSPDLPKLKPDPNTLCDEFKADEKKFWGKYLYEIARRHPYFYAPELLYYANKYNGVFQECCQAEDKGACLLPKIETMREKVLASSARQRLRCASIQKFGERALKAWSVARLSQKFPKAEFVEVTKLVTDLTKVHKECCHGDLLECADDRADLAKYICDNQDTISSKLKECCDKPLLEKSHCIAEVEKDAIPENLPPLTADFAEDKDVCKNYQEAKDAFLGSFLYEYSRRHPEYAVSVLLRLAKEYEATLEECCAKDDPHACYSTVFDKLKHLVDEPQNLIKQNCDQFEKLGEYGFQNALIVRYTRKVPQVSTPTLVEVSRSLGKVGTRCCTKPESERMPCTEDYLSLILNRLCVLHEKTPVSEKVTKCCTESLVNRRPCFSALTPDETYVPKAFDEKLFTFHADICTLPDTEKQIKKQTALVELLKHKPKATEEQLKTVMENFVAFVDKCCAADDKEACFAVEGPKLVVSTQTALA

Molecule: O=C(NCc1cn(-c2ccc(O)c(F)c2)nn1)c1cc2cc(Cl)ccc2[nH]1 [Compound 13, 5-chloro-N-((1-(3-fluoro-4-hydroxyphenyl)-1H-1,2,3-triazol-4-yl)methyl)-1H-indole-2-carboxamide, reference compound]
colony formation (A549 cells [1]; 10 μM): inhibited colony formation
LE (ligand efficiency) (MIF [2]): 0.30
LLE (lipophilic ligand efficiency) (MIF [2]): 2.05

Molecule: 4-(4-(isoquinolin-3-yl)-1H-1,2,3-triazol-1-yl)phenol [Compound 10, reference compound]
Kd (MIF [4]): 470 ± 80 nM
Ki (MIF [2]; 4-HPP conversion assay, Ki = IC50/(1 + 0.5/Km)): 440 ± 30 nM

Molecule: COc1ccc(N2Cc3ccc(O)cc3OC2=O)cc1OC [Compound 8, 3-(3,4-Dimethoxyphenyl)-7-hydroxy-3,4-dihydro-2H-benzo[e][1,3]oxazin-2-one, reference compound]
EC50 (MIF [5]): 386 ± 44 nM
inhibition of MIF–sCD74 binding (MIF–sCD74 interaction): did not demonstrate inhibition
LE (ligand efficiency) (MIF [2]): 0.43
LLE (lipophilic ligand efficiency) (MIF [2]): 4.85

Molecule: O=C(O)c1ccc(-c2ccc(-c3cc4ccc(O)cc4oc3=O)cc2)cc1 [Compound 7, 4′-(7-Hydroxy-2-oxo-2H-chromen-3-yl)-[1,1′-biphenyl]-4-carboxylic Acid]
cell viability (A549 cells [6]): did not inhibit cell viability
colony formation (A549 cells [1]; 2.5 μM): significantly lower numbers of colonies
colony formation (A549 cells [1]; 10 μM): significantly lower numbers of colonies
MIF-induced ERK phosphorylation [7]: attenuated MIF-induced ERK phosphorylation
fluorescence quantum yield [3]: 0.32
fluorescence quenching by BSA [8]: no fluorescence quenching
IC50 (MIF [2]): 71 ± 3 nM
LE (ligand efficiency) (MIF [2]): 0.37
LLE (lipophilic ligand efficiency) (MIF [2]): 5.80
mode of inhibition (enzyme kinetics) (MIF [2]; Lineweaver–Burk plot vs 4-HPP): binds in competition with 4-HPP
increased potency compared to precursor 6l (MIF [2]; vs 6l): 10 fold

Further lines, with some results ahead:

fluorescence quantum yield [3]: 0.25
Molecule: COc1ccc(-c2cc3ccc(O)cc3oc2=O)cc1 [Compound 6d, 7-Hydroxy-3-(4-methoxyphenyl)-2H-chromen-2-one]

inhibition of MIF–sCD74 binding (MIF–sCD74 interaction): did not demonstrate inhibition
Molecule: COC(=O)CC1CC(c2ccc(O)cc2)=NO1 (stereo not drawn) [ISO-1, methyl 2-(3-(4-hydroxyphenyl)-4,5-dihydroisoxazol-5-yl)acetate, reference compound]
colony formation (A549 cells [1]; 100 μM): inhibited colony formation

enhanced potency compared to inhibitor 2 (MIF [2]; Ki ratio vs 2): 10 fold
Molecule: O=c1oc2cc(O)ccc2cc1-c1ccccc1 [Compound 6a, 7-Hydroxy-3-phenyl-2H-chromen-2-one]
